According to ChEMBL document CHEMBL1671848, “In Vitro and In Vivo Osteogenic Activity of Largazole” (ACS Med Chem Lett, 2011):
Activity calls are given as the source filed them. The rule behind the calls is not given here.

How the values were obtained:
Oryctolagus cuniculus = organism: Oryctolagus cuniculus; assay: Osteogenic activity in rabbit calvarial bone fracture healing model assessed as bone formation at 100 to 200 nM after 4 weeks; format: functional
Mus musculus [1] = assay: Osteogenic activity in mouse assessed as induction of woven bone formation at 50 uM administered with collagen sponges in calvarial bone after 3 weeks; format: functional, organism-based
Summary of the method: (§1)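 Collagen sponges holding 5 μL of compound solution or PBS vehicle placed onto mouse calvarial bones; after 3-week implantation calvariae removed, fixed, decalcified, paraffin-embedded and sectioned for histology of woven bone formation.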

Mus musculus [2] = assay: Osteogenic activity in mouse assessed as induction of woven bone formation at 10 uM administered with collagen sponges in calvarial bone after 3 weeks; format: functional, organism-based; summary of the method: as §1
C2C12 [3] = assay: Osteogenic activity in mouse C2C12 cells assessed as inhibition of multinucleated osteoclasts formation after 6 days; format: functional, cell-based
C2C12 [4] = assay: Osteogenic activity in mouse C2C12 cells assessed as increase of BMP4 mRNA expression at up to 50 nM after 6 days by RT-PCR analysis; format: functional, cell-based
Summary of the method: (§2)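 Quantitative real-time PCR of mRNA from C2C12 cells, 1 × 10^6 cells per 60-mm plate, treated 6 days; rhBMP-2 at 300 ng/mL served as reference osteoblastogenesis inducer.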

C2C12 [5] = assay: Osteogenic activity in mouse C2C12 cells assessed as increase of BMP9 mRNA expression at up to 50 nM after 6 days by RT-PCR analysis; format: functional, cell-based; summary of the method: as §2
C2C12 [6] = assay: Osteogenic activity in mouse C2C12 cells assessed as increase of Runx2 mRNA expression at 50 nM after 6 days by RT-PCR analysis relative to control; format: functional; summary of the method: as §2
C2C12 [7] = assay: Osteogenic activity in mouse C2C12 cells assessed as increase of BMP7 mRNA expression at up to 50 nM after 6 days by RT-PCR analysis; format: functional, cell-based; summary of the method: as §2
C2C12 [8] = assay: Inhibition of HDAC in mouse C2C12 cells assessed as increase of acetylated histone level after 24 hrs by Western blotting; format: cell-based
Summary of the method: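 C2C12 cells, 2 × 10^6 cells per 100-mm plate, cultured 24 h, then treated 24 h; protein extracts analysed for hyperacetylated histones by Western blot with actin as loading control.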

C2C12 [9] = assay: Induction of osteoblast differentiation in mouse C2C12 cells assessed as increase of osteopontin expression up to 100 nM after 6 days; format: functional, cell-based
C2C12 [10] = assay: Inhibition of HDAC in mouse C2C12 cells at 5 to 100 nM after 24 hrs by fluorescence assay; format: cell-based
Summary of the method: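 Total HDAC activity in intact C2C12 cells, 4 × 10^3 cells/well, cultured 24 h, pretreated with compound 1 h, then incubated with fluorogenic deacetylase Lysyl substrate; HDAC activity read by fluorescence per kit protocol.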

[11] = target: Runt-related transcription factor 2 (Mus musculus) (UniProt Q08775); assay: Activation of Runx2 activity in mouse C2C12 cells at 50 nM after 24 hrs by luciferase reporter gene assay relative to control; format: cell-based
Summary of the method: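 6×OSE2-luc plasmid-transfected C2C12 cells, 4 × 10^3 cells/well, cultured 1 day, then 1 day in DMEM with 5% FBS with or without compound; Runx2 activation read as luciferase activity.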

C2C12 [12] = assay: Cytotoxicity against mouse C2C12 cells up to 100 uM after 3 days; format: cell-based; conditions: c2c12, 72 h
C2C12 [13] = assay: Osteogenic activity in mouse C2C12 cells assessed as increase of BMP6 mRNA expression at up to 50 nM after 6 days by RT-PCR analysis; format: functional, cell-based; summary of the method: as §2
C2C12 [14] = assay: Osteogenic activity in mouse C2C12 cells assessed as increase of BMP2 mRNA expression at up to 50 nM after 6 days by RT-PCR analysis; format: functional, cell-based; summary of the method: as §2
C2C12 [15] = assay: Induction of osteoblast differentiation in mouse C2C12 cells assessed as increase of alkaline phosphatase expression after 6 days; format: functional, cell-based
Summary of the method: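 C2C12 cells, 4 × 10^3 cells/well, cultured 24 h, then treated for 6 days with medium changed every 3 days; osteoblast differentiation assessed by alkaline phosphatase staining.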

Chain of Runt-related transcription factor 2 (Mus musculus) (Q08775 whole entry): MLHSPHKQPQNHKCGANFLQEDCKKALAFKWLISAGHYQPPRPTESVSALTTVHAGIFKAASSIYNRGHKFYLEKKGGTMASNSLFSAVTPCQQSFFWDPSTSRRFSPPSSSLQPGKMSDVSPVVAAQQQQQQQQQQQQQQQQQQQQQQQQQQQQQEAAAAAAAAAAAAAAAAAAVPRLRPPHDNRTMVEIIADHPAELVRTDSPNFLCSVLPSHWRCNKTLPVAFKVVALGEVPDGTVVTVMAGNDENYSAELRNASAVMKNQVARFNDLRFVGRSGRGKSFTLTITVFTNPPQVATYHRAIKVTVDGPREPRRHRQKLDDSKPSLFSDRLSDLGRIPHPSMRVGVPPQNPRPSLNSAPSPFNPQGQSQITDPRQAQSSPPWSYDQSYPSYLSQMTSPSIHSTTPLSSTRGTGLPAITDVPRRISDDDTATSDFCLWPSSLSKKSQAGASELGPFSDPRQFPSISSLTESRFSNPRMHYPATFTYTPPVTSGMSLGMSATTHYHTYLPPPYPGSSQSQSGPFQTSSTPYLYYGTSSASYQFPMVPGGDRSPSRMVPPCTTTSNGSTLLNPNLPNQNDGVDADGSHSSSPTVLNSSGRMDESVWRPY

Structure (SMILES): CCCCCCCC(=O)SCC/C=C/[C@@H]1CC(=O)NCc2nc(cs2)C2=N[C@@](C)(CS2)C(=O)N[C@@H](C(C)C)C(=O)O1 [LARGAZOLE]
- Activity (Oryctolagus cuniculus): Active
- Activity (Mus musculus [1]): Active
- Activity (Mus musculus [2]): Active
- Activity (C2C12 [3]): Active
- Activity (C2C12 [4]): Active
- Activity (C2C12 [5]): Active
- fold change (FC) (C2C12 [6]): 3
- Activity (C2C12 [7]): Active
- inhibition (C2C12 [8]): Dose-dependent effect
- Activity (C2C12 [9]): Active
- inhibition (C2C12 [10]): Active
- fold change (FC) [11]: 29
- Activity (C2C12 [12]): Non-toxic
- Activity (C2C12 [13]): Active
- Activity (C2C12 [14]): Active
- Activity (C2C12 [15]): Active
